Data set [1] is described as follows: Half life in rat at 1 mg/kg, iv and 2 mg/kg, po. The class given is ADME, organism-based. As to conditions: in vivo. The procedure, abridged:
(§1)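 Rat PK: iv 1 mg/kg paired with oral 3 mg/kg or 2 mg/kg; values are the mean from three animals. Oral bioavailability was measured with the sodium salt in 1% methylcellulose vehicle.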

Data set [2] can be described thus: Clearance in rat blood at 1 mg/kg, iv and 2 mg/kg, po. The class given is ADME, organism-based. The essentials:
as §1

Data set [3] is described as follows: Inhibition of gamma-secretase expressed in african green monkey CV1 cells coexpressing Gal4 DNA-binding/transactivation domain assessed as inhibition of notch processing by luciferase reporter assay. The class given is cell-based. As to conditions: CV-1. In general terms: Reporter assays use an easily measured gene product as a stand-in for the process of interest.

The nature of data set [4]: Oral bioavailability in dog at 1 mg/kg. As to conditions: in vivo. The format is ADME, organism-based, Canis lupus familiaris. The essentials:
(§2)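 Dog PK: iv and oral doses each 1 mg/kg; data from a single animal. Oral bioavailability was measured with the sodium salt in 1% methylcellulose vehicle.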

Data set [5] in a line: Oral bioavailability in rat at 2 mg/kg. The format is ADME, organism-based. As to conditions: in vivo. The essentials:
as §1

Data set [6] addresses Gamma-secretase. Description: Inhibition of gamma-secretase in human SHSY5Y cells expressing human recombinant APP assessed as amyloid beta42 formation by ELISA. The class given is cell-based. As to conditions: sh-sy5y; in the assay text read “amyloid beta40 formation” for “amyloid beta42 formation”. The procedure, abridged: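 SH-SY5Y cells overexpressing human APP Swedish variant were incubated with compound for 48 h. Secreted Aβ42 and Aβ40 were measured by immunoassay (MSD electrochemiluminescence or AlphaLISA).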
Background: An ELISA detects its analyte on a solid surface through an enzyme-linked reagent.

For data set [7], the target named is T1, Gamma-secretase (Homo sapiens) (UniProt Q96BI3+Q9NZ42+Q8WW43+P49768+Q92542+P49810). Nature of the data set: Inhibition of gamma-secretase in human SHSY5Y cells expressing human recombinant APP assessed as amyloid beta40 formation at 20 uM by ELISA. As to conditions: SH-SY5Y.
The nature of data set [8]: Clearance in dog blood at 1 mg/kg, iv and 1 mg/kg, po. The format is ADME, organism-based, Canis lupus familiaris. The essentials: as §2
The target in data set [9] is Gamma-secretase. Description: Inhibition of gamma-secretase in human SHSY5Y cells expressing human recombinant APP assessed as amyloid beta40 formation by ELISA. The format is cell-based. As to conditions: sh-sy5y; in the assay text read “amyloid beta42 formation” for “amyloid beta40 formation”. The procedure, abridged: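 SH-SY5Y cells overexpressing human APP Swedish variant exposed to compound for 48 h; Aβ40 (and Aβ42) in the cell medium quantified by ELISA, either Meso Scale Discovery or AlphaLISA format. Compounds also cross-screened for inhibition of Notch processing.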

Data set [10] is described as follows: Volume of distribution at steady state in dog at 1 mg/kg, iv and 1 mg/kg, po. The class given is ADME, organism-based, Canis lupus familiaris. As to conditions: in vivo, read-out: Vdss. The essentials: as §2
Data set [11] is described as follows: Half life in dog at 1 mg/kg, iv and 1 mg/kg, po. As to conditions: in vivo. The format is ADME, organism-based, Canis lupus familiaris. The procedure, abridged:
as §2

Data set [12] in a line: Volume of distribution at steady state in rat at 1 mg/kg, iv and 2 mg/kg, po. The format is ADME, organism-based. As to conditions: in vivo, read-out: Vdss. The procedure, abridged: as §1
Data set [13] deals with SH-SY5Y. Nature of the data set: Cytotoxicity against human SH-SY5Y cells after 24 hrs by WST1 assay. The class given is cell-based.
Data set [14] has as its system CV-1. Description: Inhibition of gamma-secretase expressed in african green monkey CV1 cells coexpressing Gal4 DNA-binding/transactivation domain assessed as inhibition of notch processing by luciferase reporter assay at 20 uM. The format is cell-based.
Data set [15] concerns the target T1, Gamma-secretase (Homo sapiens). Description: (§3) Inhibition of gamma-secretase in human SHSY5Y cells expressing human recombinant APP assessed as increase in Abeta38 level after 24 hrs by DELFIA. As to conditions: SH-SY5Y. The format is cell-based.
In data set [16] the target is Gamma-secretase. The description is as §3. As to conditions: sh-sy5y. The format is cell-based.
The target of data set [17] is Gamma-secretase. Description: Inhibition of gamma-secretase in human SHSY5Y cells expressing human recombinant APP assessed as decrease in total Abeta level after 24 hrs by DELFIA. As to conditions: sh-sy5y. The class given is cell-based.
The target in data set [18] is Gamma-secretase. Description: Inhibition of gamma-secretase in human SHSY5Y cells expressing human recombinant APP assessed as effect on Abeta40 level after 24 hrs by DELFIA. The class given is cell-based. As to conditions: sh-sy5y.
In data set [19] the target is T1, Gamma-secretase (Homo sapiens). Nature of the data set: (§4) Inhibition of gamma-secretase in human SHSY5Y cells expressing human recombinant APP assessed as decrease in Abeta42 level after 24 hrs by DELFIA. The class given is cell-based. As to conditions: SH-SY5Y.
The target in data set [20] is Gamma-secretase. The description is as §4. The format is cell-based. As to conditions: sh-sy5y.
The nature of data set [21]: Clearance in mouse blood at 3 mg/kg, iv and 10 mg/kg, po. The class given is ADME, organism-based. The procedure, abridged: (§5)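 Mouse PK: single iv dose of 3 mg/kg and oral dose of 10 mg/kg; data are the mean from three animals.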
The nature of data set [22]: Half life in mouse at 3 mg/kg, iv and 10 mg/kg, po. The format is ADME, organism-based. As to conditions: in vivo. The essentials: as §5
Data set [23] can be described thus: Oral bioavailability in rat at 3 mg/kg. The class given is ADME, organism-based. As to conditions: in vivo. The essentials:
as §1

Data set [24] is described as follows: Drug level in mouse blood at 5 mg/kg, po after 2 hrs. The format is ADME, organism-based. More on the design: dose 5 mg/kg, route oral. As to conditions: read-out: Drug uptake. The essentials:
(§6)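 Mice dosed orally at 5 mg/kg in 1% (w/v) aqueous methylcellulose. Blood and brain sampled 2 h post-dose; brain:blood ratio derived from these levels; mean of three mice.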

A short description of data set [25]: Half life in rat at 1 mg/kg, iv and 3 mg/kg, po. As to conditions: in vivo. The format is ADME, organism-based. The procedure, abridged: as §1
Data set [26] in a line: Clearance in rat blood at 1 mg/kg, iv and 3 mg/kg, po. The format is ADME, organism-based. The essentials: as §1
The nature of data set [27]: Drug level in mouse brain at 5 mg/kg, po after 2 hrs. The class given is ADME, organism-based. Also noted: dose 5 mg/kg, route oral. As to conditions: read-out: Drug uptake. The procedure, abridged: as §6
Data set [28] can be described thus: Volume of distribution at steady state in rat at 1 mg/kg, iv and 3 mg/kg, po. The class given is ADME, organism-based. As to conditions: in vivo, read-out: Vdss. The procedure, abridged: as §1
Data set [29] in a line: Volume of distribution at steady state in mouse at 3 mg/kg, iv and 10 mg/kg, po. As to conditions: in vivo, read-out: Vdss. The format is ADME, organism-based. The procedure, abridged: as §5
The nature of data set [30]: Oral bioavailability in mouse at 10 mg/kg. The class given is ADME, organism-based. As to conditions: in vivo. The procedure, abridged:
as §5

Each structure is given as a SMILES string.

A word on the half-life: it is the time needed for the level to fall by half in the phase considered. The term IC50 denotes the point on the concentration scale where inhibition reaches its midpoint. Broadly, the bioavailability is dose-corrected exposure relative to a reference, in per cent. One may read the pIC50 as −log10 of the IC50, conventionally taken in molar units. What is called inhibition is the relative decrease from the control value, in per cent. What is called pEC50 is −log10 of the EC50, conventionally taken in molar units.

For `CC(C)CC[C@H](c1ncc(C(F)(F)F)cn1)N1CC[C@@H](CC(=O)[O-])C[C@H]1c1ccc(C(F)(F)F)cc1.[Na+]`, the half-life in data set [1] is 3 h; in data set [11] it was 3.1 h. Further, the results for the clearance in data set [2] and in [8] were 0.54 L/h/kg and 0.3 L/h/kg, respectively. For the same compound, in data set [3], the IC50 is 25.1 µM. The bioavailability is greater than 100% in data set [4] and 95% in data set [5]. The pIC50 is recorded as less than 4.7 in [6] and 6.1 in [9]. In data set [7], the inhibition worked out at 17%. The Vd in data set [10] turned out to be 1.2 L/kg; in data set [12], 3 L/kg.
`CCC[C@@H](C(=O)O)c1cc(OCc2ccccc2)cc(-c2ccc(C(F)(F)F)cc2)c1`: the IC50 in data set [13] was greater than 100 µM; in [3], greater than 20 µM; in data set [9], 3.98 µM. The figures for the inhibition in data set [14] and in data set [7] were 20% and 32%, respectively. Moreover, the Activity result in data set [15] and in data set [19] was “Dose-dependent effect” throughout. In addition, in data set [16], the pEC50 worked out at 5.9. For the same compound, the pIC50 result was “<= 4.8” in data set [6], less than 4 in [17], less than 4 in data set [18] and 5.8 in data set [20].
Turning to `CC(C)CC[C@H](c1ccc(C(F)(F)F)nc1)N1CC[C@@H](CC(=O)[O-])C[C@H]1c1ccc(C(F)(F)F)cc1.[Na+]`, the IC50 in data set [13] was 100 µM; in [3], greater than 20 µM. For the same compound, in data set [14], the inhibition was found to be 24%. Also, the Activity result in data set [15] and in data set [19] was “Dose-dependent effect” throughout. Further, the pEC50 in [16] was 6.3. Also, the bioavailability is 72% in [4], greater than 100% in data set [23] and greater than 100% in data set [30]. The clearance in data set [21] came to 0.24 L/h/kg; in data set [26], 0.24 L/h/kg; in data set [8] it was 0.18 L/h/kg. In addition, the half-life was 4.3 h in data set [22], 6.6 h in [25] and 5.2 h in data set [11]. For the same compound, the pIC50 in data set [6] amounted to 5.2; in data set [17], 4; in data set [9], 6.5; in [18], 4.4; in data set [20], 6. Moreover, the concentration at 2 h was found to be 5.6 µM in data set [24] and 4.2 µM in [27]. Also, the Vd came out at 2.3 L/kg in data set [28], 1.4 L/kg in data set [29] and 1.1 L/kg in data set [10].

For the origin of these results see ChEMBL document CHEMBL1159115, “Piperidine-derived gamma-secretase modulators” (Bioorg Med Chem Lett, 2010).
